# Reference: PubChem BioAssay
# Activity calls are given as the source filed them.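 Rule for the calls, unless noted: active = viability at or under a set limit in both replicates, limit being median viability minus 3 SD (cut at about 48% in these data, passing the limit was not always enough); inconclusive = at or under the limit in just one replicate; inactive = at or above the limit in both replicates.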
# How the values were obtained:
# [1] = HUVEC growth inhibition – cell-based, human, primary screen (AID 575;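 active = viability at or below 30% in both replicate assays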;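 note: 100% = median of untreated cell wells with 0.1% DMSO on each plate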); details: HUVEC proliferation, CellTiter-Glo luminescence, 72 h; at 10 µM; stronger effect = lower value
# How it was run: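 Material: primary human umbilical vein endothelial cells / Schedule: 72 h exposure, 37 °C, 5% CO2, 30 min RT equilibration / Signal: ATP-based CellTiter-Glo luminescent read / Read-out basis: percent of median DMSO-control luminescence / Control set: 32 DMSO-only cell-control wells (high), 32 MePR drug-control wells (low) per plate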
# [2] = H69AR cell proliferation blockers – human, duplicate replicates, primary screen (AID 580); details: H69AR lung tumor cells viability, ATP luminescence, 72 h; at 10 µM; stronger effect = lower value;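 note: 100% = mean luminescence of untreated wells and 0% = no signal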
# [3] = MRP1 drug-resistance reversers in H69AR cells – cell-based, doxorubicin co-treatment, pilot screen (AID 601;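 active = viability loss from added drug above about 55%, and viability with drug at most 40%, in both replicates, limit read from the data, passing the limit was not always enough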); details: CellTiter-Glo, 72 h, at 10 µM; for differential viability (reversal): stronger effect = higher value
# [4] = yeast transport mutant growth inhibition pilot in 384-well plates, post-Golgi transport modulator project (AID 636; in the data active = inhibition above about 31%); details: absorbance 615 nm, about 18 h, stronger effect = higher value
# [5] = growth suppression of yeast trafficking mutant, preliminary HTS, modulators of trafficking downstream of Golgi apparatus project, 1536-format plate, OD 615 nm (AID 637; in the data active = inhibition above about 30%); details: yeast transport mutant growth, absorbance 615 nm, 18 h; stronger effect = higher value
# [6] = H69AR cells + 2 uM doxorubicin, measured here: viability with 2 uM doxorubicin, stronger effect = lower value
# [7] = H69AR cells, compound alone cytotoxicity
Compound,viability [1],viability [2],differential viability (reversal) ([3]; H69AR cells + 2 uM doxorubicin),"viability [3, 6] [%]","viability [3, 7] [%]",inhibition [4],inhibition [5]
Cn1cccc1C(=O)NC(=O)CSc1nnc(C2CC2)n1-c1ccccc1,102% (inactive),85.7% (inactive),-7.28% (inactive),93,85.7,-1.17% (inactive),-0.63% (inactive)
Cc1nn(CC(O)Cn2c3c(c4ccccc42)CCN(C)C3=O)c(C)c1Br (configuration not stated),52.8% (inactive),69.8% (inactive),-12.1% (inactive),81.9,69.8,-4% (inactive),-2.54% (inactive)
CN(Cc1cnn(C)c1)C(=O)c1cc2ccccc2oc1=O,114% (inactive),103% (inactive),13.3% (inactive),89.9,103,-5.66% (inactive),2.06% (inactive)
COc1cc(CN2CCC(C(=O)NC3CCCC3)CC2)ccc1O,109% (inactive),94.7% (inactive),9.49% (inactive),85.2,94.7,-4% (inactive),0.79% (inactive)
COC(=O)c1cc(-c2c(C)nn(-c3ccccc3)c2C)n[nH]1,97.8% (inactive),101% (inactive),-2.79% (inactive),104,101,-2.63% (inactive),-4.76% (inactive)
CCCOc1ccc(C2C(C(=O)c3ccc(C)o3)=C(O)C(=O)N2Cc2cccnc2)cc1 (configuration not stated),110% (inactive),97.8% (inactive),3.76% (inactive),94,97.8,-5.79% (inactive),1.75% (inactive)
CCCC(C)C1C(C#N)=C(N)Oc2cc(C)oc(=O)c21 (configuration not stated),98.4% (inactive),85.7% (inactive),-6.91% (inactive),92.6,85.7,-2.5% (inactive),4.76% (inactive)
O=C(c1cc(-c2cccs2)on1)N1CCc2ccccc2C1,103% (inactive),104% (inactive),21.8% (inactive),81.8,104,-2.24% (inactive),-0.48% (inactive)
CCOC(=O)C1C(=O)NC(SCC(=O)Nc2nccs2)=C(C#N)C1c1ccccc1OCC (configuration not stated),76.2% (inactive),71.3% (inactive),-1.05% (inactive),72.3,71.3,-1.45% (inactive),7.78% (inactive)
CC(=O)Nc1ccc(S(=O)(=O)N2CCN(Cc3ccncc3)CC2)cc1,90.7% (inactive),109% (inactive),18.1% (inactive),90.5,109,-5.13% (inactive),1.59% (inactive)
CCOC(=O)C1C(=O)OC(C)(C)C1C(C)C(=O)c1ccc(OC)cc1 (configuration not stated),112% (inactive),96% (inactive),3.24% (inactive),92.7,96,-0.39% (inactive),18.6% (inactive)
O=S(=O)(NCCc1ccncc1)c1cc(Br)ccc1F,97.5% (inactive),98.2% (inactive),13.4% (inactive),84.8,98.2,-3.9% (inactive),13.5% (inactive)
CCOC(=O)CCC(=O)c1c(C)oc2ccc(OC)cc12,81.8% (inactive),88.4% (inactive),-5% (inactive),93.4,88.4,1.04% (inactive),13.3% (inactive)
Cc1c(Cc2ccccc2)sc(N)c1C(N)=O,86.5% (inactive),93.5% (inactive),2.93% (inactive),90.6,93.5,-3.77% (inactive),5.71% (inactive)
Cc1ccccc1C(=O)N1CCC(C(=O)Nc2ccc(S(=O)(=O)N3CCCC3)cc2)CC1,97.1% (inactive),78.8% (inactive),-3.87% (inactive),82.7,78.8,-4.55% (inactive),-3.49% (inactive)
C=CCn1c(SCc2cc(=O)n3ccsc3n2)nnc1C1CCCCC1,93.1% (inactive),96.7% (inactive),17.5% (inactive),79.1,96.7,-5.19% (inactive),-0.16% (inactive)
CCOc1ccc(C(=O)Nc2cc(C)on2)cc1OCC,90.1% (inactive),89.9% (inactive),0.35% (inactive),89.6,89.9,-4.87% (inactive),3.17% (inactive)
Cc1cccc(NCc2ccccc2O)c1,76.1% (inactive),94.6% (inactive),5.33% (inactive),89.2,94.6,-0.13% (inactive),-5.87% (inactive)
CC(=O)Nc1ccc2nc(-c3cccnc3)[nH]c2c1,98.6% (inactive),80.7% (inactive),-11.3% (inactive),92,80.7,3.51% (inactive),11.1% (inactive)
Cc1ccc2nc(NC(=O)CN(C)S(=O)(=O)c3cccc4nsnc34)sc2c1,18.1% (active),9.1% (active),-15.1% (inactive),24.2,9.1,-4.27% (inactive),-4.29% (inactive)
CCc1ccc(NC(=O)c2cccnc2)cc1,95.9% (inactive),105% (inactive),23.7% (inactive),81.7,105,-7.2% (inactive),-3.02% (inactive)

Compound,viability [1],viability [2],differential viability (reversal) ([3]; H69AR cells + 2 uM doxorubicin),"viability [3, 6] [%]","viability [3, 7] [%]",inhibition [4],inhibition [5]
Cc1csc(OCc2ccc(C#N)cc2)n1,98.6% (inactive),101% (inactive),16.2% (inactive),85,101,-5.32% (inactive),3.97% (inactive)
O=C(c1noc2c1CCc1ccccc1-2)N1CCOCC1,95.6% (inactive),96.4% (inactive),6.12% (inactive),90.3,96.4,-0.13% (inactive),-2.86% (inactive)
Cn1c(-c2ccc(F)cc2)cnc1NCc1ccccc1,108% (inactive),66.2% (inactive),-15.4% (inactive),81.6,66.2,-3.03% (inactive),4.6% (inactive)
CCn1c(=N)n(CC(=O)C23CC4CC(CC(C4)C2)C3)c2ccccc21,4.87% (active),83.1% (inactive),-0.145% (inactive),83.2,83.1,-5.27% (inactive),15.3% (inactive)
CN1CCN(C(=O)CN(Cc2ccc(Cl)cc2)S(C)(=O)=O)CC1,93.3% (inactive),94.5% (inactive),-1.31% (inactive),95.8,94.5,-1.45% (inactive),4.44% (inactive)
CCCS(=O)(=O)N1CCC(C(=O)NCCN2CCCC2)CC1,96.5% (inactive),94.9% (inactive),8.3% (inactive),86.6,94.9,-3.2% (inactive),2.86% (inactive)
CCCSC1=C(C#N)C(c2ccccc2OCC)CC(=O)N1 (configuration not stated),79% (inactive),90.1% (inactive),-3.18% (inactive),93.3,90.1,-2.5% (inactive),3.33% (inactive)
O=C(CSc1nc2ccc(Cl)cc2[nH]1)NCc1ccco1,74.2% (inactive),65.4% (inactive),-4.26% (inactive),69.6,65.4,0.65% (inactive),13.3% (inactive)
CC(=O)c1cc(-c2ccccc2)n(CC(=O)N2CCN(C3CCCC3)CC2)c1C,98.7% (inactive),80.5% (inactive),-0.095% (inactive),80.6,80.5,-5.58% (inactive),0.95% (inactive)
CCOc1ccc(C2/C(=C(/O)c3ccccc3)C(=O)C(=O)N2CCCN(C)C)cc1OC (configuration not stated),111% (inactive),100% (inactive),7.23% (inactive),92.9,100,-2.63% (inactive),6.19% (inactive)
Cc1ccc(Cn2ccc(NC(=O)c3noc4c3CCCC4)n2)cc1,101% (inactive),112% (inactive),23.6% (inactive),88.6,112,-3.25% (inactive),2.86% (inactive)
O=C(Nc1cc(C(F)(F)F)ccc1Cl)c1cc(C2CC2)on1,96.4% (inactive),91% (inactive),3.55% (inactive),87.4,91,-3.82% (inactive),0.63% (inactive)
CCc1nc(C)ccc1OCC(=O)O,102% (inactive),93% (inactive),-12.6% (inactive),106,93,4.8% (inactive),2.7% (inactive)
O=C(Cc1c[nH]c2ccccc12)N1CCc2ccccc21,88.9% (inactive),80.7% (inactive),13.1% (inactive),67.5,80.7,-2.99% (inactive),-2.86% (inactive)
Cc1c(NC(=O)C2CCCNC2=O)c(=O)n(-c2ccccc2)n1C (configuration not stated),107% (inactive),107% (inactive),-0.405% (inactive),107,107,-2.24% (inactive),3.33% (inactive)
CCCCn1c(SCc2cccnc2)nc2c1c(=O)n(C)c(=O)n2C,121% (inactive),92.8% (inactive),13.7% (inactive),79.2,92.8,-7.76% (inactive),-2.86% (inactive)
Cn1c(=O)[nH]c(=O)c2c1nc(NCCCn1ccnc1)n2Cc1cccc(Br)c1,90.3% (inactive),81.7% (inactive),8.09% (inactive),73.6,81.7,-5.47% (inactive),0.95% (inactive)
CN(C)c1ccnc(NCc2ccccc2)c1C#N,92.7% (inactive),85.8% (inactive),6.29% (inactive),79.5,85.8,-4.53% (inactive),4.6% (inactive)
Cc1cc(C)n(CCCNC(=O)c2ccc(S(=O)(=O)NCc3ccco3)cc2)n1,97.6% (inactive),94.2% (inactive),7.31% (inactive),86.9,94.2,-3.77% (inactive),3.17% (inactive)
COc1ccccc1N1CCN(C(=O)C2CC=CCC2C(=O)O)CC1 (configuration not stated),97.3% (inactive),93.1% (inactive),6.56% (inactive),86.5,93.1,-4.61% (inactive),2.54% (inactive)
